RGS4 inh = human RGS4 inhibition; P49798; HEK293 M3R/RGS4 inducible, Fluo-4 calcium flux; stronger effect = higher value; triggered by carbachol at its EC20; B-score at 10 µM; hit rate 0.45% among 310,000;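 active = B-score, a plate-corrected calcium signal, over three deviations above library mean, with baseline fluorescence within five deviations of library mean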;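 note: RGS4 expression induced by doxycycline in cells with stable M3 receptor; B-score is computed from the integrated fluorescence ratio over baseline after carbachol; higher B-score means a larger calcium signal and so more RGS4 inhibition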
Target sequence (P49798 whole entry, looked up): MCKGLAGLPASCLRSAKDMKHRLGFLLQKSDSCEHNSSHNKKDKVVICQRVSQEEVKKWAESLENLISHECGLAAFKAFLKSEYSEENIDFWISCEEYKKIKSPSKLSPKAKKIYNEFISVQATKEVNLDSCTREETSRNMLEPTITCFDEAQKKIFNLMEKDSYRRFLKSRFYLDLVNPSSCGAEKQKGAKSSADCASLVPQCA
MrgX1 allo act = allosterically activates human MrgX1 receptor signaling; Q96LB2; MrgX1-HEK293, Fluo-4 calcium flux, FDSS; stronger effect = higher value; B-score at 10 µM; hit rate 0.63% among 310,000;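 active = plate-corrected calcium response at least 3 library SD above typical, normal starting fluorescence, not activating the receptor alone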;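 note: compound read alongside a low EC10 to EC30 dose of BAM8-22 agonist; peak minus trough fluorescence over baseline measured at the second addition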
Target sequence (Q96LB2 whole entry, looked up): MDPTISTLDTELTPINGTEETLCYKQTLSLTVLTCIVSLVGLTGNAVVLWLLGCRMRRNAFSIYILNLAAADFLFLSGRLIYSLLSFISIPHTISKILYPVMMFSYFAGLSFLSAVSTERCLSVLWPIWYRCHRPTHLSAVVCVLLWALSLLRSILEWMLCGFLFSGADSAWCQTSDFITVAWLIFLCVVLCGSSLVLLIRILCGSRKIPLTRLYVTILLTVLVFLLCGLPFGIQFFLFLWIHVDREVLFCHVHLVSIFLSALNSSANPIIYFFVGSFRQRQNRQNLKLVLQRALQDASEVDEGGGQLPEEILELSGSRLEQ
MrgX1 ag = human MrgX1 receptor agonism, primary screen; Q96LB2; MrgX1-HEK293 cells, Fluo-4 calcium fluorescence, agonist mode; stronger effect = higher value; B-score at 10 µM; hit rate 0.44% among 310,000;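 active = calcium response B-score plate-corrected fluorescence ratio at least 3 library SD, with starting fluorescence B-score inside 5 SD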
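times = overnight plating, then 30 min 37 °C plus 30 min room-temperature dye loading | assay system = stable human MrgX1 HEK293 cell line | input = fifteen thousand cells per well | signal = kinetic calcium dye fluorescence, Fluo-4 NW | dosing = compound delivered in addition one of three | read-out = B-scored fluorescence response ratio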
MrgX1 antagonist = blocks BAM8-22 activation of human MrgX1 receptor | B-score at 10 µM | Q96LB2 | AID 588676 | MRGX1-HEK293 calcium flux, Fluo-4, BAM8-22 antagonism; stronger effect = lower value | hit rate 1.3% among 310,000;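 active = calcium-response B-score plate-corrected more than 3 library SD below zero, starting fluorescence within 5 deviations, no agonist response on first addition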;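 note: peak minus trough fluorescence over baseline after final BAM8-22 challenge near maximal dose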
RGS4 pot = potentiators or activators of RGS4; HEK293 M3R/inducible RGS4, carbachol calcium flux Fluo4; stronger effect = lower value; B-score at 10 µM; hit rate 0.92% among 310,000;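 active = B-score of the integrated calcium signal more than 4 SD below the library mean, with starting fluorescence not abnormally high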;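 note: negative B-score means reduced calcium response which marks RGS4 activation or potentiation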
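Assay system: Inducible-RGS4 HEK293 cells carrying M3 receptor | Schedule: Compound preincubation 20 min at room temperature before agonist | Signal: Kinetic calcium fluorescence imaging with Fluo4-AM dye, 2 µM | Read-out basis: B score from integrated fluorescence ratio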
RGS4 act valid = RGS4 activation, validation assay; shares compounds with RGS4 pot; HEK293 M3R/RGS4 inducible, carbachol calcium flux Fluo4; inhibition, % at 10 µM; hit rate 89% among 1,100; AID 602282;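 active = inhibition above 3 SD of the buffer control wells, cut at about 41% in these data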;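 note: signal is the integrated peak-minus-minimum Fluo4 fluorescence over baseline ratio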
RGS4 act ctr = RGS4 activator counter-screen hit in non-induced cells; shares compounds with RGS4 pot; HEK293 M3R non-induced RGS4, Fluo4 calcium flux; after carbachol challenge at its EC90; inhibition, % at 10 µM; hit rate 82% among 1,100; AID 602283;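 active = inhibition exceeding 3 SD of buffer-only control wells, cut at about 26% in these data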;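 note: percent drop in integrated peak-minus-baseline over baseline Fluo4 ratio after carbachol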
RGS4 block valid = validation of RGS4 inhibitors; shares compounds with RGS4 inh; HEK293 M3R/RGS4, carbachol calcium Fluo-4 fluorescence; carbachol added at its EC20; 0 = buffer wells, 100 = carbachol control; calcium response, % at 10 µM; hit rate 65% among 1,700;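 active = duplicate-averaged calcium response above the buffer-only control mean plus 5 SD of those controls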;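 note: integrated fluorescence ratio F max minus min over baseline F0; higher response in RGS4-induced cells means RGS4 inhibition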
RGS4 uninduced = checks RGS4 inhibitor effects in non-induced HEK293 M3R cells; shares compounds with RGS4 inh; carbachol calcium Fluo-4; submaximal (EC20) carbachol stimulus; buffer wells 0%, carbachol control wells 100%; activity (percent), % at 10 µM; hit rate 20% among 1,900; AID 493000; call rule not given here;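 note: RGS4 induction absent so cells express M3R without RGS4; higher means more calcium signal and flags a non-specific hit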
RGS4 inh ctr2 = second counter-screen for RGS4 inhibitors: non-induced cells without carbachol; shares compounds with RGS4 inh; HEK293 M3R/RGS4 non-induced, Fluo-4 calcium, no carbachol; normalised: buffer wells 0%, carbachol wells 100%; calcium response (agonist-mode artifact), % at 10 µM; hit rate 22% among 1,900; AID 493001;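 active = duplicate-averaged calcium rise in uninduced cells above buffer wells' mean plus 5 SD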
MrgX1 antag conf = human MrgX1 receptor antagonism, re-confirmation screen; shares compounds with MrgX1 antagonist; MrgX1-HEK293, BAM8-22 calcium flux, Fluo-4; stronger effect = lower value; remaining BAM8-22 calcium response % of control (stronger effect = lower value), % at 10 µM; hit rate 19% among 2,300; AID 602420;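 active = remaining agonist calcium response no higher than 100% minus 3 SD of agonist-only control wells, with starting fluorescence near control levels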;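 note: agonist BAM8-22 given at a near maximal EC90 to ECmax level; peak minus minimum fluorescence divided by baseline after agonist addition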
HEK293 Ca flux = counter-screen for MrgX1 antagonists: effect in parental HEK293 cells; fluorescence ratio F(max-min)/F0 at 10 µM; hit rate 2% among 4,000; Fluo-4 calcium fluorescence, FDSS; shares compounds with MrgX1 antagonist;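 active = duplicate-averaged calcium fluorescence ratio at least three times the standard deviation of buffer wells, a nonspecific response in parental cells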
HEK293 Ca counter = counter-screen for MrgX1 allosteric activators: effect in parental HEK293 cells. shares compounds with MrgX1 antagonist. parental HEK293 calcium flux, Fluo-4 fluorescence ratio; stronger effect = higher value. fluorescence ratio F(max-min)/F0 at 10 µM. hit rate 0.4% among 4,000. AID 624114;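 active = calcium fluorescence ratio, averaged over duplicates, at least 3 SD of the buffer-well ratio, meaning a nonspecific response in receptor-free cells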;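 note: untransfected parental HEK293 lacking MrgX1 used as counterscreen for MrgX1 allosteric activators; fluorescence change taken during the second addition on a kinetic imager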
HEK293 Ca cntr2 = counter-screen for MrgX1 activators: effect in parental HEK293 cells. shares compounds with MrgX1 antagonist. Fluo-4 calcium fluorescence (FDSS); stronger effect = higher value. fluorescence ratio F(max-min)/F0 at 10 µM. hit rate 8.7% among 4,000;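 active = calcium fluorescence ratio at least three times the spread of buffer wells, meaning a non-specific response in parental cells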
Active calls of the source: *; i = inactive; nt = no result given. In the library only some 3.5% were active in any assay of this set; here they are far more common.

SMILES	RGS4 inh	MrgX1 allo act	MrgX1 ag	MrgX1 antagonist	RGS4 pot	RGS4 block valid	RGS4 uninduced	RGS4 inh ctr2	others
O=c1[nH]nc(-c2ccc(F)cc2)cc1Cc1ccc(F)cc1	i	i	i	i	i	nt	i	i
Cc1ccc(S(=O)(=O)CC(O)COc2ccc(C#N)cc2)cc1 (stereo not drawn)	i	i	i	i	i	nt	nt	nt
O=C(NCC1CCCO1)C(=O)N/N=C/c1ccc(OCc2ccccc2Cl)cc1 (stereo not drawn)	i	i	i	i	i	nt	nt	nt
COC(=O)C1=C(N)Oc2cc(C)n(Cc3cccnc3)c(=O)c2C1c1cc(OC)ccc1OC (stereo not drawn)	i	i	i	i	i	nt	nt	nt
Cc1ccc2cccc(NC3OC(=O)c4ccccc43)c2n1 (stereo not drawn)	i	i	i	i	i	nt	nt	nt
O=C(NCc1cccnc1)/C(=C/c1ccccc1)NC(=O)c1ccccc1	5.2*	i	i	i	i	i	i	i
O=C(O)CCCN1C(=O)/C(=C\c2ccc(-c3nc4ccccc4s3)o2)SC1=S	21*	i	i	-8*	-7.9*	14%*	i	126%*
O=C(/C=C/c1ccccn1)c1cc(Br)ccc1O	7*	i	i	i	i	12%*	36%*	i
COc1ccccc1CSc1nc2c(c(=O)n(C)c(=O)n2C)n1C	i	nt	nt	nt	i	nt	nt	nt
Cc1cc(C)c(NC(=S)N(CCCN2CCOCC2)Cc2cccnc2)c(C)c1	i	i	i	i	i	nt	nt	nt
COc1cc(C(=O)Nc2cccc3cccnc23)cc(OC)c1OC	i	i	i	i	i	i	i	i
COc1ccc(C(=O)N2CCN(c3ncccn3)CC2)cc1[N+](=O)[O-]	i	i	i	i	i	nt	nt	nt
Cc1cc(S(=O)(=O)N2CCCC(C)C2)ccc1-n1cnnn1 (stereo not drawn)	i	i	i	i	i	nt	nt	nt
CCOC(=O)c1cccc(Nc2nc(-c3cccnc3)nc3ccccc23)c1	i	i	i	-4.6*	-8.1*	nt	nt	nt	RGS4 act valid=57*;RGS4 act ctr=0;MrgX1 antag conf=i;HEK293 Ca flux=i;HEK293 Ca counter=i;HEK293 Ca cntr2=i
Cc1nc(Nc2nc(CSc3nc4ccccc4[nH]3)cc(=O)[nH]2)nc2ccccc12	i	i	i	-5.2*	-13*	nt	nt	nt	RGS4 act valid=62*;RGS4 act ctr=0;MrgX1 antag conf=83%*;HEK293 Ca flux=i;HEK293 Ca counter=i;HEK293 Ca cntr2=i
CCN(CC)CC#CCC(O)(c1ccccc1)C1CCCC1 (stereo not drawn)	i	i	i	-8.7*	-7.9*	nt	nt	nt	RGS4 act valid=94*;RGS4 act ctr=91*;MrgX1 antag conf=i;HEK293 Ca flux=i;HEK293 Ca counter=i;HEK293 Ca cntr2=i
COc1ccc(CN(C(=O)c2ccc(C)cc2)C2CCS(=O)(=O)C2)cc1 (stereo not drawn)	i	i	i	i	i	nt	nt	nt
COc1ccc(N2CC(NS(=O)(=O)c3cccs3)CC2=O)cc1OC (stereo not drawn)	i	i	i	i	i	nt	nt	nt
COc1ccc(F)cc1S(=O)(=O)Nc1ccncc1	i	i	i	i	i	nt	nt	nt
CCOc1ccc(/C=N/NC(=O)c2nnn(-c3nonc3N)c2-c2ccc(OCC)cc2)cc1	i	i	i	i	i	i	i	i
COc1ccc2c(c1)Cc1sc(NC(=O)c3ccco3)nc1-2	i	i	i	i	i	nt	i	i
CCCCC1=CC2=C(c3ccco3)C(=O)C(C)(OC(=O)c3ccc(OC)cc3)C(=O)C2=CN1c1ccc(OC)cc1 (stereo not drawn)	5.3*	i	i	i	i	7.0%*	i	i
COc1ccc(OC)c(C(C)NC(=O)c2ccc(Br)cc2)c1 (stereo not drawn)	i	i	i	i	i	nt	nt	nt
CC(C)/C=C(/C(=O)c1ccc(Cl)cc1Cl)n1cncn1	i	i	i	i	i	nt	nt	nt
O=[N+]([O-])c1ccccc1-c1cc(-c2ccccc2O)n[nH]1	i	i	i	i	i	i	i	i
SMILES	RGS4 inh	MrgX1 allo act	MrgX1 ag	MrgX1 antagonist	RGS4 pot	RGS4 block valid	RGS4 uninduced	RGS4 inh ctr2	others
O=C(NC(=S)Nc1cc(C(F)(F)F)ccc1N1CCOCC1)c1sc2ccccc2c1Cl	i	i	i	i	i	nt	nt	nt
CCN(CC)c1ccc(CNc2ccc3c(c2)ncn3CC)cc1	i	i	i	i	i	nt	nt	nt
COc1cc(C2c3c(-c4cc(Cl)c(C)cc4O)n[nH]c3C(=O)N2Cc2cccnc2)ccc1O (stereo not drawn)	i	i	i	i	i	nt	i	i
COc1cc(/C=C/C(=O)O)cc(S(=O)(=O)Nc2ccc(F)cc2)c1OC	i	i	i	i	i	nt	nt	nt
O=C(Nc1cccnc1)c1cn(-c2ccccc2)nc1-c1cccs1	i	i	i	i	i	nt	nt	nt
COc1ccccc1CN1CC(C(=O)N(Cc2cnn(C)c2)C(C)C)CCC1=O (stereo not drawn)	i	i	i	i	i	nt	nt	nt
CC(=O)Nc1ccc(S(=O)(=O)Nc2cc([N+](=O)[O-])ccc2C)cc1	i	i	i	i	i	nt	nt	nt

Source: PubChem BioAssay
